Beta cell apopt = beta cell apoptosis inhibition | INS-1E cytokine-induced death, ATP luminescence, 48 h; percent of positive-control rescue, neutral wells zero | protection from apoptosis, % (test concentration not listed) | 300,000 tested, 0.8% active | AID 435005;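 active means Every replicate reaches about 75%, or at least half do and their mean reaches it too, limit read from the data; inconclusive means At least half of replicates reach the limit but their mean does not; inactive means Under half of replicates reach the limit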;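 further: 0% = cytokine-treated negative control wells and 100% = positive control rescue; higher means more ATP so stronger rescue from cytokine killing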
XBP1 UPR activ = activators of adaptive arm of unfolded protein response (XBP1); CHO-XBP1 luciferase reporter, IRE1-XBP1 UPR activation, luminescence; percent of tunicamycin response, DMSO as zero; activation, % at 20 µM; 330,000 tested, 0.33% active;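 active means versus positive control, 20 µM dose yields 30% or more activation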;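 further: 100% = tunicamycin at 10 µg/mL and 0% = DMSO only wells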
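assay system = CHO-XBP1 luciferase reporter cells | amount = 1000 cells/well | buffer or medium = F12 plus 10% FBS | compound dosing = single point, 20 µM final compound, 1% DMSO | incubation = 16-18 h cell attachment at 37 °C, then 6 h compound exposure | detection = Steady-Glo luminescence read | controls = tunicamycin 10 µg/mL and vehicle-only wells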
CHOP UPR activ = apoptotic UPR (CHOP) activation; CHO-CHOP luciferase reporter, luminescence; percent of tunicamycin response over DMSO baseline; activation, % at 10 µM; 330,000 tested, 0.34% active;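 active means at 10 µM dose, activation of 40% or more, normalized to positive control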;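 further: 100% = tunicamycin at 10 µg/mL and 0% = DMSO alone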
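System: CHO CHOP reporter cells. Amount: 500 cells per well. Buffer or medium: F12 medium, 10% FBS. Compound dosing: one dose, 10 µM in 0.5% DMSO. Incubation: 6 h compound exposure at 37 °C after overnight seeding. Technique: Steady-Glo luciferase luminescence. Benchmarks: tunicamycin and DMSO controls.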
CSC inhib = cancer stem cell inhibition; cancer stem cell-like cells viability, luminescence; inhibition, % at 7.5 µM; 300,000 tested, 1.1% active; AID 2717; in the data active means inhibition above about 75%; inconclusive means no clear call, values can overlap the other calls; tested in HMLE shEcad cells
T cruzi repl = T. cruzi replication inhibition; T. cruzi beta-gal in NIH3T3, luminescence, 90 h; inhibition, % (test concentration not listed); 300,000 tested, 1.4% active;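 active means mean inhibition across valid replicates above about 55%, limit read from the data; inconclusive means mean below that limit but half or more replicates reach it; inactive means mean below it, under half of replicates reach it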;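 further: signal also drops with host cell toxicity which is not excluded here; 0% = plate median of DMSO wells and 100% = zero luminescence signal; higher percent means less beta-gal luminescence so fewer parasites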
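System: NIH/3T3 fibroblasts plus reporter T. cruzi. Medium: DMEM plus 2% FBS. Probe or stimulus: 5000 reporter trypomastigotes per well. Compound: single 50 nL compound addition per well in DMSO. Incubation: co-culture of at least 90 h after 3 h attachment. Detection: GalScreen β-gal luminescence, detergent lysis, 60 min. Evaluation: parasite load inhibition, %.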
Mdm2 MdmX PPI = human Mdm2/MdmX binding inhibition. SaOS-2 split-luciferase Mdm2/MdmX complementation, luminescence. inhibition, % at 8 µM. 330,000 tested, 3% active;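 active means inhibition of at least 50% at 8 µM in the primary screen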
Active calls of the source: *; ? = inconclusive; . = not tested or not shown. An excerpt weighted towards active compounds, which were near 5% of everything screened.

SMILES	Beta cell apopt	XBP1 UPR activ	CHOP UPR activ	CSC inhib	T cruzi repl	Mdm2 MdmX PPI
CCOC(=O)N1CCN(Cc2nc3cc([N+](=O)[O-])ccc3n2C)CC1	2	-3	-1	-1	1	-27
CCCc1cc(NCc2ccccn2)n2nc(C)c(-c3ccccc3)c2n1	49	3	10	53	55*	37
COc1ccc(-n2c(=S)[nH]c3cc(C(=O)Nc4ccccc4OC)ccc3c2=O)c(OC)c1	.	-4	-1	-6	-10	17
COc1ccc(C(=O)CSc2nnc(CN3CCCCC3)n2-c2ccc(Cl)cc2)cc1OC	-19	-1	0	140*	-6	-27
Cc1ccc(C)c(-c2nn(-c3cc(N4CCN(CCO)CC4)ccc3[N+](=O)[O-])c(=O)c3ccccc23)c1	2	19	1	.	61*	-2
CC1Cc2ccccc2N1S(=O)(=O)c1cccc(C(=O)N2Cc3ccccc3CC2C(N)=O)c1 (centres undefined)	4	-3	-2	-30	.	1
CCOC(=O)N1CCN(C(=O)Cc2ccccc2[N+](=O)[O-])CC1	-3	0	-2	-3	3	1
CC(C)(O)CCC(C)(C)O	-1	0	1	-5	.	16
COc1ccc(CC(=O)NCC2CCCN(Cc3ccc(SC)cc3)C2)cc1 (centres undefined)	-3	-7	0	-4	68*	2
Cc1nn2c(SCC(=O)c3cccs3)cc(C(C)(C)C)nc2c1-c1ccccc1	11	-2	0	37	59*	7
Cc1ccc2nc(-c3ccncc3)cc(C(=O)NCCc3ccc(F)cc3)c2c1	6	-3	2	4	56*	22
Cc1c(C(=O)Nc2nc3ccccc3[nH]2)oc2ccc(Br)cc12	12	5	7	-6	56*	5
O=C(NCc1ccco1)c1ccc2c(c1)N(Cc1ccccc1)CCS2	-1	-3	0	129*	-5	-9
O=C1COc2ccc(C(=O)COc3ccc(Cl)cc3Br)cc2N1	1	-3	0	1	9	22
Cc1ccc(S(=O)(=O)NCc2ccncc2)c(C)c1C	116*	-3	7	-11	-56	11
CCN1CCN(c2nc(N(C)c3ccccc3)nc(N)c2[N+](=O)[O-])CC1	-8	1	-1	7	31	-10
Cc1cc(C)n(-c2cc(N3CCN(S(=O)(=O)c4ccc(Br)cc4)CC3)ccc2[N+](=O)[O-])n1	8	-2	1	-1	4	23
O=C1c2cccc(OCC(=O)N3CCCc4ccccc43)c2CCN1Cc1ccccc1	8	-3	1	88*	16	30
CCn1cc(C(=O)NCc2ccco2)c(=O)c2cc(S(=O)(=O)N3CCc4ccccc4C3)ccc21	5	-4	0	42	56*	24
Cn1nc(-c2ccc(Cl)cc2)c2cc(C(=O)NCCCN3CCOCC3)sc21	12	-2	0	79*	-1	17
O=C(CSc1nc2ccccc2c(=O)n1-c1ccccc1)N/N=C/C=C/c1ccccc1[N+](=O)[O-]	13	5	-2	78*	30	17
COc1cccc(Nc2nc(-c3ccc(O)cc3)cs2)c1	7	9	5	117*	25	-72
O=C(NNC(=O)c1ccc([N+](=O)[O-])o1)c1ccccc1	-15	1	0	-8	58*	15
Cc1cccc(N=[N+]([O-])c2cccc(C)n2)n1	.	2	6	.	.	-17
COc1ccc(NC(=O)c2ccccc2SC)cc1OC	-5	4	2	1	-11	3
SMILES	Beta cell apopt	XBP1 UPR activ	CHOP UPR activ	CSC inhib	T cruzi repl	Mdm2 MdmX PPI
N#Cc1c(-c2ccc(F)cc2)cc(-c2ccccc2)nc1SCC(=O)NCC(=O)O	-1	1	0	3	-13	-14
CCCNCC1C(Oc2ccc(Cl)cc2Cl)C(=O)N1c1cccc(C)c1C (centres undefined)	44	-2	-1	81*	62*	-4
Cc1cc(SCC(=O)c2cccs2)n2nc(C)c(-c3ccc(Cl)cc3)c2n1	26	1	-2	78*	15	47
COc1ccc(S(=O)(=O)N(C(C)=O)c2ccc(OC(C)=O)c3ccccc23)cc1[N+](=O)[O-]	106*	2	0	22	-4	22
Cn1c(SCC(=O)N2c3ccccc3Sc3ccccc32)nc2ccccc21	3	-4	0	-14	59*	6
COc1ccccc1-c1nnc(SC(C(=O)c2c[nH]c3ccccc23)c2ccccc2)n1C (centres undefined)	5	-4	0	34	41	45
COc1cccc(C(=O)NC23CC4CC(CC(C4)C2)C3)c1	4	-5	4	-11	-10	-9
Cc1cc(C(=O)N2CCc3c([nH]c4ccccc34)C2c2cccc(Cl)c2)nn1C (centres undefined)	6	-2	3	15	56*	29
CCOC(=O)Nc1ccc2c(c1)N(C(=O)CCN(CC)CC)c1ccccc1CC2	.	-5	0	0	-3	-5
CCOc1ccccc1C1CC(=O)Nc2cc3c(cc21)OCO3 (centres undefined)	33	4	-3	62	13	40
COC(=O)c1c(C)oc2ccc(N(C(=O)c3ccncc3)S(=O)(=O)c3ccc4ccccc4c3)cc12	105*	-2	4	8	-34	42
CC1=NN(c2nc(-c3ccc(C)cc3)cs2)C(=O)C1N=Nc1ccc(C(N)=O)cc1 (centres undefined)	79*	.	.	-16	-7	.
O=c1[nH]c(SCc2ccc(Cl)cc2)nc2ccccc12	-3	-2	2	-2	10	16
N#C/C(=C(/O)CCl)c1nc2ccccc2[nH]1	0	-3	9	79*	50	40
O=C(Nc1nc2c(F)cc(F)cc2s1)c1ccc([N+](=O)[O-])o1	24	8	18	96*	51	-29
O=S(=O)(N[C@H]1C[C@@H](NS(=O)(=O)OCC(Cl)(Cl)Cl)C2CCCCC21)OCC(Cl)(Cl)Cl (some centres undefined)	3	.	.	76*	-4	.
CC(C)(C)OC(=O)NCCCC[C@H](NC(=O)c1nc[nH]c1C(=O)NC(c1ccccc1)c1ccccc1)C(=O)OC(C)(C)C	24	0	1	35	56*	38
O=C(COc1cccnc1[N+](=O)[O-])NCc1ccccc1	-4	-2	0	1	8	-12
O=C(CSc1nc2ncccc2[nH]1)Nc1ccccc1-c1ccccc1	1	-4	1	-13	-2	15
